A short description of assay [1]: inhibitors of TNFa-induced NFkB p65 translocation, primary screen, imaging, HUVEC, MLSMR starter and 10KST1 sets (AID 438;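 active means inhibition above 20% together with a positive visual image hit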;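 further: compound added about 3h40 before a 20 min TNFalpha stimulation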;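 on inhibition: signal is the nuclear over cytoplasmic p65 intensity ratio per well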). The settings on record: HUVEC TNFa-induced p65 nuclear translocation; cell count: measured here: nuclei count (cytotoxicity indicator), at 2.08 µM; inhibition: at 2 µM, stronger effect = higher value, 0% TNFa-plus-vehicle, 100% no-TNFa wells.
The nature of assay [2]: endothelial E-selectin expression blockers – imaging, HUVEC, immunofluorescence, MLSMR starter and 10KST1 sets, primary screen (AID 487;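 active means visually confirmed hit in the image check and inhibition above 20%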;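 on inhibition: signal is fraction of cell area covered by stained E-selectin grains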;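 on nuclei count: 100% = median nuclei count of all wells on the same plate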). As to conditions: HUVEC TNFalpha-induced E-selectin immunofluorescence imaging, at 2 µM; inhibition: stronger effect = higher value; nuclei count: measured here: cell number, toxicity.
Assay [3] in a line: Primary imaging screen for DUSP6 inhibitors that restore phospho-Erk in transfected HeLa cells, chemical complementation (AID 609;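 active means compounds giving at least 50% inhibition in the cell-based MKP-3 phosphatase rescue imaging test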;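 on inhibition: phospho-Erk level distribution per well compared with pooled transfected vehicle control wells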). The settings on record: HeLa MKP-3 transfected, phospho-Erk imaging KS statistic, at 10 µM, cells stimulated with TPA for 15 min.
The target of assay [4] is Dual specificity protein phosphatase 6 (Homo sapiens) (UniProt Q16828). The description is as above. As to conditions: HeLa MKP-3 transfected, phospho-Erk imaging KS statistic; at 10 µM; stronger effect = higher value; cells stimulated with TPA for 15 min.
Sequence of Dual specificity protein phosphatase 6 (Homo sapiens) (Q16828 whole entry, looked up): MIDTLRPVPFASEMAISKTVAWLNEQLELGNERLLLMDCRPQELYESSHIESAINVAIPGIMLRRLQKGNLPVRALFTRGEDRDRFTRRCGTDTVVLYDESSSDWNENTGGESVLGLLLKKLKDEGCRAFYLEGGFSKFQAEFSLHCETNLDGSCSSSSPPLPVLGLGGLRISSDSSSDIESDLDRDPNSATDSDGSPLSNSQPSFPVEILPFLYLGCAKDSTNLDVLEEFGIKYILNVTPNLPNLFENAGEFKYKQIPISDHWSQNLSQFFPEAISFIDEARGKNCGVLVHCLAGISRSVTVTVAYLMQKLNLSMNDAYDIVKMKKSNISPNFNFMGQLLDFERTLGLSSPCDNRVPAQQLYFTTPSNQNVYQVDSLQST
Assay [5] addresses Voltage-gated potassium channel subunit beta-2 (Rattus norvegicus) (UniProt P62483). Description: inhibitors of rat Kvbeta2 reductase activity – biochemical, NADPH fluorescence, primary screen (AID 622;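 active means fluorescence slope higher than the sample average by over 3 SD, cut at about -0.22 in these data, passing the limit was not always enough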;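 further: slope of raw intensity against log time taken from 70 to 1610 s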). The settings on record: recombinant KvBeta, 4-cyanobenzaldehyde reduction, at 10 µM, stronger effect = higher value.
For assay [6] the target is unchanged. As to the kind of experiment: enhancers of rat Kvbeta2 NADPH turnover – biochemical, NADPH fluorescence, primary screen (AID 623;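 active means NADPH fluorescence slope more negative than the mean of all samples by about 3 SD, 99.7% confidence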;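 further: fluorescence intensity change per second fitted from 20 to 320 s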). As to conditions: Recombinant KvBeta, NADPH fluorescence decrease slope, 10 min; at 10 µM; stronger effect = lower value.
The target in assay [7] is Muscarinic acetylcholine receptor M4 (Homo sapiens) (UniProt P08173). As to the kind of experiment: M4-linked GIRK flux change, two-sided – cell-based, HEK293 M4/GIRK, thallium flux, BTC-AM, M4 allosteric agonist project, primary screen (AID 625;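 active means fluorescence slope after compound addition differing from the mean of all tested samples at 99.7% confidence, mostly higher but some lower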;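 further: thallium influx through GIRK channels coupled to M4 in HEK293 cells with BTC-AM dye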). As to conditions: at 10 µM, actives lie on both sides. The essentials:
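Material: HEK293 cells with M4 receptor and GIRK channels; Times: cells overnight at 37 °C, BTC-AM loading 1 h, reads 2 min total; Technique: kinetic BTC-AM fluorescence sampled at 1 Hz, 10 s pre-addition baseline; Read-out basis: slope over 15–24 s of trace normalized to starting intensity; Controls: carbachol positive, DMSO negative.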

A short description of assay [8]: inhibitors of larval lipid processing in zebrafish, primary screen, whole organism, PED6 fluorescence, gall bladder and intestine (AID 686).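 Further: larvae 5 to 7 days old with five fish per well; signal comes from phospholipase A2 cleavage of quenched PED6 carried via bile.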 As to conditions: Zebrafish larvae PED6 lipid processing, fluorescence scoring; screened at 20 µM (by protocol). An outline of the steps: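 Incubation: overnight exposure of larvae to compound plus PED6 / Test system: live zebrafish larvae aged 5-7 days, whole organism / Amount: 5 larvae per well / Read-out basis: visual per-well fluorescence inhibition score / Signal: visual fluorescence microscopy scoring of gall bladder, gut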

Assay [9] can be described thus: loss of swimming-algae plug formation – whole organism, Chlamydomonas reinhardtii, WT vs cilia-less mutant, absorbance, 96-well, primary screen (AID 463189;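 active means inhibition at or above 50% relative to wild type and mutant plate controls; inactive means inhibition below 50%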;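 further: 0% = wild type cc124 cells in DMSO and 100% = ciliumless bld1 mutant cells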). The settings on record: Chlamydomonas reinhardtii gravitaxis, OD600 absorbance, 2 days; at 10 µM; stronger effect = higher value.
[10] abbreviates: measured here: cell density z-score.
[11] abbreviates: measured here: nuclear c-Myc green intensity z-score.
Where [12] appears, read: measured here: nuclear pErk red intensity z-score, stronger effect = higher value.

Activity calls are given as the source filed them.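 How the source made its calls, unless noted: active means a full or partial loss of lipid-probe fluorescence in the fish gall bladder, intestine or both, judged by eye; inactive means no fluorescence loss, or compound toxic to the fish.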

Sequence of Voltage-gated potassium channel subunit beta-2 (Rattus norvegicus) (P62483 whole entry, looked up): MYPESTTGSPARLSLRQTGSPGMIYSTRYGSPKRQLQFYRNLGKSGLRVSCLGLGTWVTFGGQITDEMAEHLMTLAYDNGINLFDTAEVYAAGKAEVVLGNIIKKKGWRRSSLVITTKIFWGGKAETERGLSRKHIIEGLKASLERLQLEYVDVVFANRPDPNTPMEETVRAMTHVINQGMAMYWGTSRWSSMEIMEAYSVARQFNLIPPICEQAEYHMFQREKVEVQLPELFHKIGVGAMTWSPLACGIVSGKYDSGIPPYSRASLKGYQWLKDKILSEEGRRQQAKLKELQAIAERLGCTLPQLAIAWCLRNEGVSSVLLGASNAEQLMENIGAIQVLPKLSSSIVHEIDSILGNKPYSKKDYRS
Sequence of Muscarinic acetylcholine receptor M4 (Homo sapiens) (P08173 whole entry, looked up): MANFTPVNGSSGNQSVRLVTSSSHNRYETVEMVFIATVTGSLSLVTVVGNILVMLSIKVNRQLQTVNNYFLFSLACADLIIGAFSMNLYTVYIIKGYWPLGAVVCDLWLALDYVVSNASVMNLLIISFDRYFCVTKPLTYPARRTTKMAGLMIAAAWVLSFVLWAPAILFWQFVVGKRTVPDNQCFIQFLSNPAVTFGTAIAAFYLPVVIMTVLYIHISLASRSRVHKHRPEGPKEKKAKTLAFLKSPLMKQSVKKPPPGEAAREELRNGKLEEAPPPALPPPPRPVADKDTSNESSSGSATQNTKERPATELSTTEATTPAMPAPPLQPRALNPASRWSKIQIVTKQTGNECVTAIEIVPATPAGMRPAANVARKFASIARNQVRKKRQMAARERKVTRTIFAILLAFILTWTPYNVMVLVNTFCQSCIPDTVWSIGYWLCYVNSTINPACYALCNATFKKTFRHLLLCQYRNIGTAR

A word on the inhibition: it is the change of the read-out against control, counted positive when it falls. Consider `COc1ccc(C(=O)Nc2ccccc2N2CCOCC2)cc1Br`, for which, in assay [1], the cell count was determined as 522. In addition, the inhibition in [1] is -7.6% (inactive); in assay [2], -11.8% (inactive); in assay [4], 37.7% (inactive); in assay [9], 10.5% (inactive). Also, the nuclei count in assay [2] is 153%. For the same molecule, the z-score in assay [3] (setting [10]) was 2.22; in [3] (setting [11]), -2.31; in [3] (setting [12]), -0.121. Moreover, the fluorescence slope in assay [5] was -0.351 (inactive); in assay [7] it was 0.00733 (inactive). Further, the NADPH fluorescence slope in [6] is -9.8e-06 (inactive). For the same molecule, the outcome in assay [8] was inactive.
As to `CC1N(O)C(c2ccc(Cl)cc2Cl)N(O)C1(C)C` (stereo unspecified), in [1], the cell count was found to be 482. Also, the inhibition was 1.9% (inactive) in [1], -3.5% (inactive) in [2], 7.93% (inactive) in [4] and 43.1% (inactive) in [9]. The molecule also showed a nuclei count in assay [2] of 94.1%. Moreover, the z-score is -0.283 in [3] (setting [10]), -1.5 in [3] (setting [11]) and 1.54 in assay [3] (setting [12]). Further, the fluorescence slope was -0.347 (inactive) in assay [5] and 0.00632 (inactive) in [7]. Also, the NADPH fluorescence slope in assay [6] was 9.2e-07 (inactive). Moreover, in assay [8], the molecule was called inactive.
As to `CCCn1c(SCC#N)nc2c(c1=O)C1(CCCC1)Cc1ccccc1-2`, the cell count in assay [1] turned out to be 547. The inhibition in assay [1] was -1.4% (inactive); in [2], -10.8% (inactive); in assay [4], 3.97% (inactive); in [9], -14.9% (inactive). For the same molecule, in assay [2], the nuclei count was found to be 185%. Besides, the z-score was -0.545 in [3] (setting [10]), 0.717 in assay [3] (setting [11]) and -0.241 in [3] (setting [12]). Further, the fluorescence slope in [5] is -0.402 (inactive); in assay [7], 0.00798 (inactive). For the same molecule, in assay [6], the NADPH fluorescence slope is -3.9e-05 (inactive). Besides, the call in [8] was inactive.
With `CC(C)c1nc2n[nH]c(N)c2c2c1CCCC2`, the cell count in [1] turned out to be 576. Besides, the inhibition in [1] was 2.1% (inactive); in assay [2] it was -38.2% (inactive); in [4], 7.21% (inactive); in assay [9], -2.96% (inactive). The same molecule returned a nuclei count in assay [2] of 148%. For the same molecule, the z-score is -0.386 in assay [3] (setting [10]), 1.02 in assay [3] (setting [11]) and -1.27 in assay [3] (setting [12]). Besides, the fluorescence slope in assay [5] was -0.465 (inactive); in assay [7] it was 0.00509 (inactive). For the same molecule, the NADPH fluorescence slope in [6] is -8.5e-05 (inactive). Also, in assay [8], the molecule was classed as inactive.
For `COC(=O)c1sc2nc(N3CCCCC3)c3c(c2c1N)CC(C)(C)N(C)C3`, the cell count in [1] came to 365. The inhibition in assay [1] is -3.8% (inactive); in assay [2], -114% (inactive); in assay [4], 3.42% (inactive); in assay [9], 7.69% (inactive). In addition, the nuclei count in [2] amounted to 173%. The z-score was -0.314 in assay [3] (setting [10]), 1.33 in [3] (setting [11]) and 0.691 in [3] (setting [12]). Besides, the fluorescence slope in [5] is -0.155 (active); in assay [7] it was 0.00431 (inactive). Also, the NADPH fluorescence slope in assay [6] is 8.1e-06 (inactive). In [8], the result was inactive.
Consider `CCCCCSc1nc(C)c(CC(=O)O)c(=O)[nH]1`, for which the cell count in assay [1] turned out to be 400. Also, the inhibition is -8.8% (inactive) in assay [1], -27.1% (inactive) in assay [2], 1.04% (inactive) in [4] and 34.5% (inactive) in assay [9]. In assay [2], this molecule gave a nuclei count of 114%. Further, the results for the z-score in assay [3] (setting [10]), in [3] (setting [11]) and in assay [3] (setting [12]) were 0.718, -0.507 and -1.88, respectively. The fluorescence slope is -0.477 (inactive) in [5] and 0.00563 (inactive) in assay [7]. In [6], the NADPH fluorescence slope was -5.1e-06 (inactive). Further, the molecule was classed as inactive in [8].
For `CC(C)Cc1nc(N2CCN(C(=O)Cc3ccccc3)CC2)c(C#N)c2c1COC(C)(C)C2`, the cell count in assay [1] is 601. For the same molecule, the inhibition was -8.9% (inactive) in [1], -80.2% (inactive) in assay [2], 9.07% (inactive) in assay [4] and 13.3% (inactive) in assay [9]. Also, the nuclei count in [2] came out at 153%. The values for the z-score in assay [3] (setting [10]), in [3] (setting [11]) and in [3] (setting [12]) were -0.132, -0.0812 and -0.136, respectively. For the same molecule, the fluorescence slope in assay [5] was -0.453 (inactive); in assay [7] it was 0.00471 (inactive). Besides, the NADPH fluorescence slope in assay [6] was -0.000102 (inactive). In addition, in assay [8], the molecule was called inactive.

These data come from PubChem BioAssay.
